# An excerpt weighted towards active compounds, which were near 2.5% of everything screened.
# E-selectin induc: E-selectin induction on HUVECs; P16581; HUVEC E-selectin immunofluorescence imaging; normalized: neutral wells 0, TNF-alpha wells 100; activation, % at 7.58 µM; 0.37% of 260,000 active; AID 686992;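 active = mean E-selectin-positive cell signal at least 10% of the positive control, reached in at least 60% of replicates, without over 20% cell loss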
#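 Assay system: HUVEC primary endothelial cells. Input: 3,000 HUVEC seeded per well. Doses: one compound dose added by pin transfer. Read-out basis: % PE-positive cells. Benchmarks: TNF-alpha high, DMSO low. Detection: immunofluorescence imaging. Buffer or medium: EGM-2, gelatin.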
# S100A4 inh HTS: inhibitors of human S100A4 binding to myosin IIA peptide. S100A4/TAMRA-MyoIIA peptide fluorescence polarization. inhibition, % at 10.7 µM. 0.14% of 360,000 active. AID 652163;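 active = mean inhibition of at least 70% across replicates, with every replicate also reaching that level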
# Target sequence (P26447 whole entry, looked up): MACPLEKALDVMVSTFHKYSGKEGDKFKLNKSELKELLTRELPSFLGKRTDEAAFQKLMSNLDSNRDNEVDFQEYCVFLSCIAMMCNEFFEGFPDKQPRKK
#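 Material: S100A4 monomer (human). Medium: Calcium-containing HEPES buffer, pH 7.2. Probe or stimulus: labelled myosin peptide probe, 5 nM. Compound dosing: one concentration per compound. Timing: polarization read 5 min after assay mix addition, stable 5–60 min. Benchmarks: DMSO as neutral control, TFP as positive control.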
# miR122 inh: blocks miR-122 activity in Huh7 sensor cells. activation (reporter increase), % at 12.5 µM. 0.3% of 340,000 active. AID 602342. Huh7 miR-122 Renilla luciferase sensor, 48 h; neutral wells = 0, positive control = 100;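 active = mean replicate activation score at least 90 and every replicate individually at or above 90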;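 note: higher luciferase means less miR-122 activity so hits act as miR-122 inhibitors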
# FGF22 binding: FGF22 (human) thermal shift binding; Q9HCT0; recombinant FGF22 thermal shift, SYPRO orange fluorescence; percent of sucrose octasulfate shift, DMSO zero; activity (Tm shift, normalised), % at 9.99 µM; 1.5% of 340,000 active; AID 651658;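 active = mean Tm shift, scaled 0 neutral to 100 positive control, at about 1.3% or above, every replicate too, limit read from the data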
# Target sequence (Q9HCT0 whole entry, looked up): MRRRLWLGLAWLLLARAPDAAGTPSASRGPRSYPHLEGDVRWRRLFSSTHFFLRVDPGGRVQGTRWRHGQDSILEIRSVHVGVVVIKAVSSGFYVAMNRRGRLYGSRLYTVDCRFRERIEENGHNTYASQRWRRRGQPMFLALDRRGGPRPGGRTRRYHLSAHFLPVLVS
# SIRT5 inh: blocks human SIRT5 desuccinylation of peptide. Q9NXA8. Purified SirT5, succinyl-peptide AMC, trypsin-coupled fluorescence. inhibition, % at 15 µM. 1.1% of 330,000 active; in the data active = inhibition above about 15%
# Target sequence (Q9NXA8 whole entry, looked up): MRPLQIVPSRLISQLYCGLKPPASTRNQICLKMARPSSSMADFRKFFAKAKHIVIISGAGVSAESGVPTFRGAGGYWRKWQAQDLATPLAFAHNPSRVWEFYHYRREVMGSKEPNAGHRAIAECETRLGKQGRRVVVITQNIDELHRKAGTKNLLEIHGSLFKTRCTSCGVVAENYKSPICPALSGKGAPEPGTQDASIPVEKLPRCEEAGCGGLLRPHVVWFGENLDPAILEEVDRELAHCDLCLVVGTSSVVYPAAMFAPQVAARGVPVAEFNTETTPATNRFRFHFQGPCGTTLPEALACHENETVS
# A number is an active result; – = inactive; · = not tested or not shown; ! = not confirmed by another sample.
SMILES,E-selectin induc,S100A4 inh HTS,miR122 inh,FGF22 binding,SIRT5 inh
CCOC(=O)C1(CCOc2ccccc2)CCN(Cc2ccc(-n3cccn3)cc2)CC1,·,–,–,44.0,–
COCC(=O)N(C)C[C@H]1Oc2ncc(Br)cc2C(=O)N([C@H](C)CO)C[C@H]1C,–,–,–,–,–
CC(=O)C1=C(C)Nc2ncnn2C1c1ccc(O)cc1 (stereo not given),44,–,–,–,–
COc1cccc(OCCSc2nc3ccccc3c(=O)[nH]2)c1,–,–,·,43,–
COC(=O)C1=C(C)N(Cc2cccc(C(F)(F)F)c2)C(=NCc2ccc(OC)cc2)NC1c1ccccc1C(F)(F)F (stereo not given),–,–,·,–,15
C[C@H]1CN([C@@H](C)CO)C(=O)Cc2cc(NS(C)(=O)=O)ccc2O[C@@H]1CN(C)Cc1ccc(Oc2ccccc2)cc1,169,–,–,–,–
CO[C@@H]1CN(C)C(=O)c2ccc(NC(=O)C3CC3)cc2OC[C@@H](C)N(Cc2ccccc2)C[C@@H]1C,–,–,–,–,–
C[C@@H]1CN([C@H](C)CO)S(=O)(=O)c2ccc(C3=CCCCC3)cc2O[C@@H]1CN(C)C(=O)CN(C)C,–,–,–,–,–
CCCNC1(C(N)=O)CCN(Cc2ccccc2)CC1,–,–,·,43,·
O=C(Cc1ccncc1)NCC[C@H]1CC[C@H](NC(=O)C2CCC2)[C@H](CO)O1,–,–,·,–,–
O=C(N[C@H]1CC[C@@H](CCNS(=O)(=O)Cc2ccccc2)O[C@@H]1CO)c1ccccc1F,–,–,–,–,–
Cc1ccc(S(=O)(=O)Nc2ccc3c(c2)CC(=O)N([C@@H](C)CO)C[C@H](C)[C@H](CN(C)CC2CCCCC2)O3)cc1,–,–,–,–,15.8
O=C(Nc1ccccc1C(=O)O)c1cccc(NC(=O)c2ccccc2Br)c1,·,–,–,–,–
CCn1cc(/C=C(\NC(=O)c2ccccc2)C(=O)NCCCn2ccnc2)c2ccccc21,–,–,165,–,·
C/C(=C\C(=O)c1ncc(C(F)(F)F)cc1Cl)N(C)C,–,–,·,–,–
CN(C)C(=S)SCC(=O)Nc1ccc(Cl)cc1Cl,·,–,·,1.4,–
C[C@@H]1CN([C@@H](C)CO)S(=O)(=O)c2ccc(C#CC3CCCC3)cc2O[C@@H]1CN(C)Cc1cccnc1,–,–,–,–,–
COc1ccc2[nH]cc(/C=N/NS(=O)(=O)c3ccc(C)cc3)c2c1,–,–,·,–,–
CC(C)NC(=O)N(C)C[C@@H]1Oc2ncc(C#Cc3ccncc3)cc2C(=O)N([C@@H](C)CO)C[C@H]1C,–,–,–,–,–
COc1ccc(S(=O)(=O)Nc2cccc3c2O[C@H](CN(C)Cc2ccc(Cl)c(Cl)c2)[C@@H](C)CN([C@H](C)CO)C3=O)cc1,–,–,98!,–,15
CCC(=O)N1C[C@H](C)[C@@H](OC)CN(C)C(=O)c2cc(NC(=O)C3CCCCC3)ccc2OC[C@H]1C,–,–,·,–,–
CC(C)c1ccc(Nc2ccc(C(=O)O)cc2[N+](=O)[O-])cc1,–,–,–,–,30.4
C[C@H](CO)N1C[C@H](C)[C@@H](CN(C)C(=O)C2CCC2)Oc2cc(-c3ccccc3)ccc2S1(=O)=O,–,·,–,·,·
C[C@@H]1CN([C@@H](C)CO)C(=O)c2cccc(NC(=O)C3CCOCC3)c2O[C@@H]1CN(C)Cc1ccc(C(=O)Nc2ccccc2N)cc1,–,79.4,·,–,–
C[C@H](CO)N1C[C@H](C)[C@@H](CN(C)C(=O)Nc2cc(F)ccc2F)Oc2cc(/C=C/c3ccccc3)ccc2S1(=O)=O,–,–,–,–,21
SMILES,E-selectin induc,S100A4 inh HTS,miR122 inh,FGF22 binding,SIRT5 inh
C[C@@H]1CN([C@@H](C)CO)S(=O)(=O)c2ccc(C3=CCCC3)cc2O[C@H]1CN(C)C(=O)Nc1ccc2c(c1)OCO2,–,–,–,–,–
CCOc1ccc(-n2c(=S)sc3c(=O)n(-c4ccc(F)cc4)c(SCC(=O)O)nc32)cc1,–,–,–,·,29
COc1ccc(CN2C[C@@H](O)COC[C@@H]3O[C@H](CC(=O)N4CCc5ccccc5C4)CC[C@H]32)cc1,–,–,–,–,17.1
CCCCCCCCNC(=O)c1cccnc1SCC(=O)Nc1ccccc1OC,·,–,–,39,·
C[C@@H]1CCCCO[C@H](CN(C)C(=O)C2CCCCC2)[C@H](C)CN([C@@H](C)CO)C(=O)c2cc(NS(=O)(=O)c3ccc(F)cc3)ccc2O1,–,–,–,–,16
C=CCOc1cccc(CNCCCN2CCOCC2)c1,–,–,–,44,–
COc1ccc(CNC(=O)CCn2ccc3cc(S(=O)(=O)N4CCCC4)ccc32)cc1,–,–,–,–,34
C[C@H](CO)N1C[C@H](C)[C@H](CN(C)C(=O)Nc2cccc3ccccc23)Oc2ccc(NS(=O)(=O)c3cccs3)cc2CC1=O,–,·,–,–,·
CC(O)CNc1nc2sc3c(c2c(=O)n1CCc1ccccc1)CCCCC3 (stereo not given),·,–,·,44.2,–
CNC[C@@H]1Oc2ccc(NC(=O)Nc3ccc(OC)cc3)cc2CC(=O)N([C@@H](C)CO)C[C@H]1C,·,–,–,–,–
C[C@@H]1CN([C@@H](C)CO)C(=O)c2cc(NC(=O)CCC(F)(F)F)ccc2O[C@H]1CN(C)CC1CC1,–,–,–,–,–
C[C@H](CO)N1C[C@H](C)[C@H](CN(C)Cc2cncnc2)Oc2cc(C#CC3CCCC3)ccc2S1(=O)=O,–,–,–,–,17.5
Cc1ccc(S(=O)(=O)Nc2ccc3c(c2)C(=O)N([C@H](C)CO)C[C@@H](C)[C@@H](CN(C)Cc2ccc(C(=O)O)cc2)OCCCC[C@@H](C)O3)cc1,·,–,–,·,–
COc1cc(NS(=O)(=O)c2ccc(C)c(C)c2)c(OC)cc1Cl,·,·,226,·,·
O=S(=O)(c1ccccc1)N1C[C@@H]2N[C@H](C1)C2c1ccc(-c2ccc(F)cc2)cc1 (stereo not given in full),–,–,·,·,–
Cc1cccc(CNC(=O)Cn2ccc3cc(S(=O)(=O)N4CCCC4)ccc32)c1,·,–,–,–,16
C[C@H](CO)N1C[C@H](C)[C@@H](CN(C)C(=O)Nc2ccc3c(c2)OCO3)Oc2ccc(NC(=O)Cc3ccccc3)cc2CC1=O,–,–,–,–,–
CCC(=O)Nc1ccc2c(c1)OC[C@@H](C)N(C(C)=O)C[C@@H](C)[C@@H](OC)CN(C)C2=O,–,–,–,–,–
CN1C(=O)c2cc(NC(=O)c3cccc(F)c3)ccc2OC[C@H]2O[C@H](CC(=O)N3CCc4ccccc4C3)CC[C@@H]21,–,–,–,–,–
NS(=O)(=O)c1ccc(CNC(=S)Nc2ccc(F)c(Cl)c2)cc1,·,–,·,43,–
COc1ccc(NS(=O)(=O)c2ccc(N3CCOCC3)c(NC(=O)c3ccc(F)cc3)c2)cc1,·,–,179,–,–
COc1ccc(NC(=O)C2CCCN(c3cnccn3)C2)c(OC)c1 (stereo not given),·,–,–,–,16.4

# Source: PubChem (Broad Institute)
